Active and inactive are the calls of the source. The calls are words filed in the database; no cut-off is given here.
How the values were obtained:
[1] = molecular target: T1, 3-oxo-5-alpha-steroid 4-dehydrogenase 2 (Homo sapiens, UniProt P31213); experiment: Inhibition of human prostate 5alpha-reductase type 2 assessed as conversion of [3H]testosterone to dihydrotestosterone; parameters: species or system Prostate gland
T1 sequence (P31213 whole entry): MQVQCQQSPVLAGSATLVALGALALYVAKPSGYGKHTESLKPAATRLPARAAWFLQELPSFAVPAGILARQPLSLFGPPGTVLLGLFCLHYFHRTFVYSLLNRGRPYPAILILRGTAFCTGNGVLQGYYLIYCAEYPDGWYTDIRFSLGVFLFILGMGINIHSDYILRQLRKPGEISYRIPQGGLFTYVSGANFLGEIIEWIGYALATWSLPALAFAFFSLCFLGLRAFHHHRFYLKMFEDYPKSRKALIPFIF
In short: (§1)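 Each reaction contained 1 mM DTT in 40 mM sodium phosphate, 2 nM [3H]T and 2 mM NADPH. Type 1 ran at pH 8.0 with 6.31 µM T added and 90 µg solubilized rat liver microsomal protein. Type 2 ran at pH 6.5 with 50 µg human prostate membrane protein. Inhibitors were tested at 1e-11–1e-3 M, in duplicate, 60 min at 37.5 °C. Reactions were stopped with dichloromethane, DHT separated by TLC and radioscanned, and IC50 taken from inhibition curves.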

[2] = Cytotoxicity against Swiss mouse primary peritoneal macrophages assessed as growth inhibition at 50 uM after 48 hrs by MTT assay; settings: for growth inhibition (GI): peritoneal macrophage cell, 48 h, 50 µM; for inhibition at 48 h, 50 µM: Swiss, primary peritoneal macrophages, read-out: GI
PC-3 = experiment: (§2) Cytotoxicity against human PC3 cells assessed as growth inhibition at 50 uM after 48 hrs by SRB assay; format: functional
In short: (§3)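 PC-3 cells (NCI) were grown in RPMI-1640 with 10% FBS, 2 mM L-glutamine, antibiotics/amphotericin B and 1% nonessential amino acids at 37 °C in 5% CO2. Viability exceeded 95% (trypan blue). Cells were seeded at 5000–10000/well, given 24 h, then exposed 48 h to 50 µM compound. Cells were fixed in cold TCA, stained with 0.4% SRB and read at 515 nm after Tris solubilization. Inhibition = 100 − (sample/vehicle absorbance × 100).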

[3] = molecular target: T2, 3-oxo-5-alpha-steroid 4-dehydrogenase 1 (Rattus norvegicus, UniProt P24008); experiment: Inhibition of rat liver 5alpha-reductase type 1 assessed as conversion of [3H]testosterone to dihydrotestosterone; in short: as §1
T2 sequence (P24008 whole entry): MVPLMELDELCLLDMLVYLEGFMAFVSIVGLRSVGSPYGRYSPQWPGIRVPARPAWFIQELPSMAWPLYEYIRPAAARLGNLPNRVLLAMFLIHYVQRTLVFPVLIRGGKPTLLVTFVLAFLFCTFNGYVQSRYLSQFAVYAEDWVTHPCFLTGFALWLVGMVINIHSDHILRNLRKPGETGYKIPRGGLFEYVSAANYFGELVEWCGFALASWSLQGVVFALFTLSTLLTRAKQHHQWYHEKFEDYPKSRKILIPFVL

[4] = as §2; format: functional; settings: PC-3, 48 h, read-out: GI; in short: as §3

Structure (SMILES)	IC50 [1]	IC50 ([3]; read-out: IC50) [µM]	growth inhibition (GI) [2]	growth inhibition (GI) (PC-3)	inhibition at 48 h, 50 µM [2] [%]	inhibition of growth at 50 µM [4] [%]	IC50 [3]	IC50 ([1]; read-out: IC50) [µM]
CC(=O)O[C@H]1CC[C@@]2(C)C(=CC[C@@H]3[C@@H]2CC[C@]2(C)C(Cl)=C(C=O)C[C@@H]32)C1			Non-toxic	inactive			Not Active	0.05
CC(=O)N1CCN(c2ccc(OCC3COC(Cn4ccnc4)(c4ccc(Cl)cc4Cl)O3)cc2)CC1 (stereo not given) [KETOCONAZOLE]	Not Active				41.5	85.4		
CC(C)(C)NC(=O)[C@H]1CC[C@H]2[C@@H]3CC[C@H]4NC(=O)C=C[C@]4(C)[C@H]3CC[C@]12C [FINASTERIDE]		630	Non-toxic	inactive				
C[C@]12CC[C@H](OC(=O)C3CCCCCC3)CC1=CC[C@@H]1[C@@H]2CC[C@]2(C)C(n3ccnc3)=C(C=O)C[C@@H]12	Not Active	320	Non-toxic	inactive				
C[C@]12CC[C@H](OC(=O)C3CCCCCC3)CC1=CC[C@@H]1[C@@H]2CC[C@]2(C)C(Cl)=C(C=O)C[C@@H]12			Non-toxic	inactive			Not Active	0.015
C[C@]12CC[C@H](OC(=O)C3CCC3)CC1=CC[C@@H]1[C@@H]2CC[C@]2(C)C(Cl)=C(C=O)C[C@@H]12			Non-toxic	inactive			Not Active	0.013
C[C@]12CC[C@H](OC(=O)C3CCCC3)CC1=CC[C@@H]1[C@@H]2CC[C@]2(C)C(Cl)=C(C=O)C[C@@H]12			Non-toxic	inactive			Not Active	0.05
C[C@]12CC[C@H](OC(=O)C3CCCCC3)CC1=CC[C@@H]1[C@@H]2CC[C@]2(C)C(Cl)=C(C=O)C[C@@H]12			Non-toxic	inactive			Not Active	0.008
C[C@]12CC[C@H](OC(=O)C3CC3)CC1=CC[C@@H]1[C@@H]2CC[C@]2(C)C(Cl)=C(C=O)C[C@@H]12			Non-toxic	inactive			Not Active	0.0032

Second part, led by results:

IC50 [1]	IC50 ([3]; read-out: IC50) [µM]	Structure (SMILES)	growth inhibition (GI) [2]	growth inhibition (GI) (PC-3)	inhibition at 48 h, 50 µM [2] [%]	inhibition of growth at 50 µM [4] [%]	IC50 [3]	IC50 ([1]; read-out: IC50) [µM]
Not Active	250	C[C@]12CC[C@H](OC(=O)C3CCC3)CC1=CC[C@@H]1[C@@H]2CC[C@]2(C)C(n3ccnc3)=C(C=O)C[C@@H]12	Non-toxic	inactive				
Not Active		CC(=O)O[C@H]1CC[C@@]2(C)C(=CC[C@@H]3[C@@H]2CC[C@]2(C)C(n4ccnc4)=C(C=O)C[C@@H]32)C1			36.2	56.5	Not Active	
Not Active	300	C[C@]12CC[C@H](OC(=O)C3CCCCC3)CC1=CC[C@@H]1[C@@H]2CC[C@]2(C)C(n3ccnc3)=C(C=O)C[C@@H]12	Non-toxic	inactive				
Not Active	200	C[C@]12CC[C@H](OC(=O)C3CC3)CC1=CC[C@@H]1[C@@H]2CC[C@]2(C)C(n3ccnc3)=C(C=O)C[C@@H]12			41.5	100		
Not Active	320	C[C@]12CC[C@H](OC(=O)c3ccc(F)cc3)CC1=CC[C@@H]1[C@@H]2CC[C@]2(C)C(n3ccnc3)=C(C=O)C[C@@H]12			30.1	100		
Not Active	265	C[C@]12CC[C@H](OC(=O)C3CCCC3)CC1=CC[C@@H]1[C@@H]2CC[C@]2(C)C(n3ccnc3)=C(C=O)C[C@@H]12	Non-toxic	inactive				
Not Active	100	C[C@]12CC[C@H](OC(=O)c3ccc(Cl)cc3)CC1=CC[C@@H]1[C@@H]2CC[C@]2(C)C(n3ccnc3)=C(C=O)C[C@@H]12			29.2	98.2		
Not Active	94.5	C[C@]12CC[C@H](OC(=O)c3ccc(Br)cc3)CC1=CC[C@@H]1[C@@H]2CC[C@]2(C)C(n3ccnc3)=C(C=O)C[C@@H]12			40.3	100		
Not Active	300	C[C@]12CC[C@H](OC(=O)c3ccc(I)cc3)CC1=CC[C@@H]1[C@@H]2CC[C@]2(C)C(n3ccnc3)=C(C=O)C[C@@H]12	Non-toxic	inactive				

From ChEMBL document CHEMBL3351945, “Effect of dehydroepiandrosterone derivatives on the activity of 5α-reductase isoenzymes and on cancer cell line PC-3” (Bioorg Med Chem, 2014)
